How the values were obtained:
[1] = Inhibition of HCV NS4A tagged recombinant single chain NS3 protease after 15 mins; parameters: species or system Hepacivirus hominis
[2] = Selectivity for HCV NS3 protease over human neutrophil elastase
In short: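 Ratio of inhibitory activity against human neutrophil elastase to that against HCV protease (HNE/HCV), taken as selectivity. HCV activity was from a continuous protease assay using NS4A-tethered single-chain NS3 serine protease, giving Ki* as the equilibrium constant for reversible covalent binding of the electrophilic ketone to the active-site serine. Compounds were tested as P1-epimer diastereomer mixtures.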

[3] = test system: Hepatitis C virus; assay: Antiviral activity against HCV in human hepatoma cells assessed as inhibition of RNA replication by replicon assay; assay type: functional, Hepacivirus hominis
[4] = Bioavailability in dog; assay type: ADME, organism-based, Canis lupus familiaris; conditions: in vivo
[5] = AUC in monkey at 3 mg/kg, po; assay type: ADME, organism-based, Macaca mulatta; parameters: dose 3 mg/kg, route oral; conditions: rhesus monkey, plasma

Which Ki [1] does the source give for `CC(C)(C)NC(=O)N[C@H](C(=O)N1C[C@H]2[C@@H]([C@H]1C(=O)NC(CC1CCC1)C(=O)C(N)=O)C2(C)C)C(C)(C)C` (stereo not given in full) [BOCEPREVIR] here?
Its Ki is 0.014 µM.

What about the Ratio [2] of the same compound?
Its Ratio is 2200.

What about the EC90 [3] of the same compound?
Its EC90 is 0.35 µM.

What about the bioavailability [4] of the same compound?
Its bioavailability is 34%.

And the AUC [5]?
Its AUC is 0.12 µM·h.

— ChEMBL document CHEMBL1156160, “The introduction of P4 substituted 1-methylcyclohexyl groups into Boceprevir: a change in direction in the search for a second generation HCV NS3 protease inhibitor” (Bioorg Med Chem Lett, 2010)
